Converted amounts (≈) assume the structure as drawn.
Columns and labels:
[1] = system: Trypanosoma brucei brucei; assay: Antitrypanosomal activity against Trypanosoma brucei brucei BF427 measured after 48 hrs by Alamar blue assay; assay type: functional, organism-based; details: BF427, 48 h
Method in brief: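 Bloodstream T. brucei BF427 cultured in HMI-9 medium. Exposed to serial 3-fold compound dilutions in triplicate, read with Alamar Blue at 48 h. Pentamidine isethionate control in every assay.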

[2] = Cytotoxicity against human CRL8155 cells assessed as growth inhibition after 48 hrs by Alamar blue assay; assay type: cell-based
Method in brief: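 Serial 3-fold dilutions in quadruplicate, 48 h, AlamarBlue read-out. Inhibition relative to untreated cells after subtracting a 50 µM quinacrine background. EC50 by nonlinear regression.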

[3] = Protein binding in Swiss Webster mouse plasma at 2 uM after 8 hrs by microdialysis based liquid chromatography/tandem mass spectrometric analysis; assay type: ADME, cell-free
Method in brief: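 Compound at 2 µM in 50% pooled female Swiss Webster mouse plasma (lithium heparin) with 10X PBS, dialysed against blank 10X PBS in triplicate chambers of a microdialysis device. Incubation at 37 °C, 5% CO2 overnight or ≥8 h with shaking. Centrifuged 3000 rcf 15 min; supernatants concentrated, LC-MS/MS. Propranolol control.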

[4] = target: Cytochrome P450 3A4 (Homo sapiens, UniProt P08684); assay: Inhibition of CYP3A4 (unknown origin); assay type: ADME
[5] = system: Mus musculus; assay: AUC in mouse at 50 mg/kg, po administered as single dose measured 24 hrs post dose by liquid chromatography/tandem mass spectrometric analysis; assay type: ADME, organism-based; details: in vivo
Method in brief: (§1)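 Single oral dose of 50 mg/kg to mice in Phosal 53 MCT (60%)/PEG400 (30%)/ethanol (10%). Tail blood collected at 0.5, 1, 2, 4, 6, 8 and 24 h post dose and spotted onto DMPK cards. Punched dried blood spot disks extracted with acetonitrile, quantified by LC-MS/MS.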

[6] = Solubility in phosphate buffered saline at pH 7.4 at 50 uM incubated overnight by liquid chromatography/tandem mass spectrometric analysis; assay type: physicochemical; details: buffer, pH 7.4, 50 µM
Method in brief: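 Compound at 50 µM in 1X PBS adjusted to pH 7.4, shaken overnight at 37 °C, then centrifuged 13500 rpm for 15 min at room temperature. Duplicate supernatant aliquots analysed by LC-MS/MS.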

[7] = Ratio of drug level in mouse brain to plasma at 5 mg/kg, ip administered as single dose measured 1 hr post dose by liquid chromatography/tandem mass spectrometric analysis; assay type: ADME, organism-based
Method in brief: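 Single IP injection of 5 mg/kg in 5% DMSO/7% Tween80/3% EtOH in 0.9% saline. At 1 h, plasma and brains collected; brains homogenized in water. Vehicle-injected mice (n=3) supplied matrix for standard curves. LC-MS/MS quantitation, with brain levels corrected for 3% v/w residual blood.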

[8] = system: Mus musculus; assay: Cmax in mouse at 50 mg/kg, po administered as single dose measured 24 hrs post dose by liquid chromatography/tandem mass spectrometric analysis; assay type: ADME, organism-based; parameters: dose 50 mg/kg, route oral; details: in vivo; method in brief: as §1
[9] = system: Trypanosoma brucei rhodesiense; assay: Antitrypanosomal activity against trypomastigote form of Trypanosoma brucei rhodesiense STIB900 infected in mouse assessed as cure rate at 50 mg/kg administered via oral gavage bid from day 2 to 5 post infection measured 3 times per week for first month and weekly up to 60 days by microscopic method relative to control; assay type: functional
[10] = Half life in mouse liver microsomes at 1.5 uM by liquid chromatography/tandem mass spectrometric analysis; assay type: ADME, microsome
Method in brief: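 Pooled mouse liver microsomes at 0.5 mg/ml with compound at 1.5 µM final, in duplicate. Quenched with acetonitrile at 0, 5, 10, 15, 30 and 60 min, analysed by LC-MS/MS. Testosterone and dextromethorphan run as controls.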

Cytochrome P450 3A4, sequence (P08684 whole entry): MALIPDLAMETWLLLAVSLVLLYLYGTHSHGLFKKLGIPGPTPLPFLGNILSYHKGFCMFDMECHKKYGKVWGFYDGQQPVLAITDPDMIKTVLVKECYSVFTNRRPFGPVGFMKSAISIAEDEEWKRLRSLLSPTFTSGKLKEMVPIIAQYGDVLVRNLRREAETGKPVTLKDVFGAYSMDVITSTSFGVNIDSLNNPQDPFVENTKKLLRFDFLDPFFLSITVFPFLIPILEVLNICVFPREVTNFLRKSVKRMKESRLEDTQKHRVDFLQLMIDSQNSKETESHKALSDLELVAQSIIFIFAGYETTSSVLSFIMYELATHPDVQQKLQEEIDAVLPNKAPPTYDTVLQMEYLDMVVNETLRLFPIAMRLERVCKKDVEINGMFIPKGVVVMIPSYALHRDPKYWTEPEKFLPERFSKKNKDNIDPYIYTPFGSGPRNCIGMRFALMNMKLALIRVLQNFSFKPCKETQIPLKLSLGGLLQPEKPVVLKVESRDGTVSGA

Row | SMILES | EC50 [1] [nM] | CC50 [2] [µM] | other results
1 | COc1ccc(N2C(=O)CN(Cc3ccc(C)cc3)C2=S)cc1Cl | 1550 | – | –
2 | O=C1CN(Cc2ccccc2)C(=S)N1c1cc(Cl)ccc1F | > 10000 | – | –
3 | COc1ccc(N2C(=O)CN(Cc3ccc(F)cc3F)C2=S)cc1Cl | 63 | – | –
4 | O=C1CN(Cc2ccccc2)C(=S)N1c1ccc(Cl)c(C(F)(F)F)c1 | > 10000 | – | –
5 | CN(C)c1ccc(N2C(=O)CN(Cc3ccccc3)C2=S)cc1F | 125 | – | –
6 | CC(=O)c1ccc(N2C(=O)CN(Cc3ccccc3)C2=S)cc1 | > 10000 | – | –
7 | COc1ccc(N2C(=O)CN(Cc3ccc(F)cc3C(F)(F)F)C2=S)cc1Cl | 924 | – | –
8 | COc1cccc(N2C(=O)CN(Cc3ccccc3)C2=S)c1 | > 10000 | – | –
9 | COc1ccc(N2C(=O)CN(Cc3ccc(F)cc3[N+](=O)[O-])C2=S)cc1Cl | 350 | – | –
10 | COc1ccc(N2C(=O)CN(Cc3ccccc3)C2=S)c(OC)c1 | 637 | – | –
11 | O=C1CN(Cc2ccccc2)C(=S)N1c1cc(C(F)(F)F)cc(C(F)(F)F)c1 | > 10000 | – | –
12 | COc1ccc(N2C(=O)CN(Cc3ccc(C(F)(F)F)cc3)C2=S)cc1Cl | > 20000 | – | –
13 | CN(C)c1ccc(N2C(=O)CN(Cc3ccccc3)C2=S)cc1 | 1500 | – | –
14 | O=C1CN(Cc2ccccc2)C(=S)N1c1ccc(F)cc1 | > 10000 | – | –
15 | CC(C)NCC(O)COc1cccc2ccccc12 (centres undefined) [PROPRANOLOL] | – | – | PPB [3]: 91.7%
16 | COc1ccc(N2C(=O)CN(Cc3cccnc3)C2=S)cc1Cl | 3000 | – | –
17 | CN(C)c1ccc(N2C(=O)CN(Cc3ccc(F)cc3C(F)(F)F)C2=S)cc1Cl | 22 | > 50 | –
18 | COc1ccc(N2C(=O)CN(Cc3ccccc3)C2=S)cc1Cl | 346 | – | –
19 | COc1ccc(N2C(=O)CN(Cc3ccccc3)C2=S)cc1N(C)C | 431 | – | –
20 | COc1ccc(N2C(=O)CN(Cc3ccc(C#N)cc3)C2=S)cc1Cl | 17800 | – | –
21 | COc1ccc(N2C(=O)CN(Cc3ccccc3)C2=S)cc1OC | 161 | – | –
22 | COc1ccc(N2C(=O)CN(Cc3ccc(F)c(F)c3)C2=S)cc1OC | 115 | > 50 | –
23 | CC(C)c1ccc(N2C(=O)CN(Cc3ccccc3)C2=S)cc1 | > 10000 | – | –

Row | SMILES | EC50 [1] [nM] | CC50 [2] [µM] | other results
24 | CCN(CC)CCCC(C)Nc1c2ccc(Cl)cc2nc2ccc(OC)cc12 (centres undefined) [QUINACRINE] | – | 2.34 | –
25 | COc1ccc(N2C(=O)CN(Cc3cccc(F)c3)C2=S)cc1Cl | 968 | – | –
26 | COc1ccc(Cl)cc1N1C(=O)CN(Cc2ccccc2)C1=S | > 10000 | – | –
27 | O=C1CN(Cc2ccccc2)C(=S)N1c1ccccc1Cl | > 20000 | – | –
28 | COc1ccc(N2C(=O)CN(Cc3ccc(F)cc3OC)C2=S)cc1Cl | 191 | – | –
29 | COC(=O)c1ccc(CN2CC(=O)N(c3ccc(OC)c(Cl)c3)C2=S)cc1 | > 20000 | – | –
30 | COc1ccc(CN2CC(=O)N(c3ccc(OC)c(Cl)c3)C2=S)cc1 | > 20000 | – | –
31 | COc1ccc(N2C(=O)CN(Cc3ccccc3)C2=S)cc1 | > 10000 | – | –
32 | O=C1CN(Cc2ccccc2)C(=S)N1c1ccc(O)cc1 | > 10000 | – | –
33 | COc1ccc(N2C(=O)CN(Cc3ccc(Cl)cc3)C2=S)cc1Cl | 853 | – | –
34 | O=C1CN(Cc2ccccc2)C(=S)N1c1ccc(F)c(Cl)c1 | > 10000 | – | –
35 | O=C1CN(Cc2ccccc2)C(=S)N1c1ccccc1 | > 10000 | – | –
36 | O=C1CN(Cc2ccccc2)C(=S)N1c1ccc(Cl)cc1 | > 10000 | – | –
37 | O=C(O)c1ccc(N2C(=O)CN(Cc3ccccc3)C2=S)cc1 | > 10000 | – | –
38 | COc1cc(N2C(=O)CN(Cc3ccccc3)C2=S)cc(OC)c1OC | > 10000 | – | –
39 | COc1ccc(N2C(=O)CN(Cc3ccc(F)c(C#N)c3)C2=S)cc1Cl | > 20000 | – | –
40 | COc1ccc(N2C(=O)CN(Cc3ccc(F)cc3)C2=S)cc1Cl | 52 | – | –
41 | COc1ccc(N2C(=O)CN(Cc3ccc(F)c(F)c3)C2=S)cc1Cl | 313 | – | –
42 | COc1cc(N2C(=O)CN(Cc3ccc(F)cc3Cl)C2=S)ccc1N(C)C | 1.9 to 2 | > 50 | PPB [3]: 96.3%; IC50 [4]: 7.76 µM; AUC [5]: 750 µmol·min/L; solubility [6]: 4.1 µM (≈ 1.67 µg/mL); BPR [7]: 1.68; Cmax [8]: 2500 nM; Activity [9]: 100%
43 | O=C1CN(Cc2ccccc2)C(=S)N1c1cccc(Cl)c1 | > 20000 | – | –
44 | COc1cc(F)ccc1CN1CC(=O)N(c2ccc(OC)c(OC)c2)C1=S | 107 | > 50 | –
45 | COc1ccc(N2C(=O)CN(Cc3ccc(F)cc3)C2=S)cc1OC | 49 | > 50 | –
46 | COc1ccc(N2C(=O)CN(Cc3ccc(F)cc3[N+](=O)[O-])C2=S)cc1OC | 555 | > 50 | –

The next lines start with results.

Row | EC50 [1] [nM] | SMILES | CC50 [2] [µM] | other results
47 | 6 | COc1cc(N2C(=O)CN(Cc3ccc(F)cc3F)C2=S)ccc1N(C)C | > 50 | –
48 | 14 | COc1ccc(N2C(=O)CN(Cc3ccc(F)cc3Cl)C2=S)cc1OC | 36.8 | –
49 | 27 | O=C1CN(Cc2ccc(F)cc2)C(=S)N1c1ccc(N2CCCC2)c(Cl)c1 | > 50 | –
50 | 44 | COc1cc(N2C(=O)CN(Cc3ccc(F)cc3[N+](=O)[O-])C2=S)ccc1N(C)C | > 50 | –
51 | 15 | CN(C)c1ccc(N2C(=O)CN(Cc3ccc(F)cc3Cl)C2=S)cc1F | > 50 | –
52 | 28 | COc1cc(N2C(=O)CN(Cc3ccc(F)c(F)c3)C2=S)ccc1N(C)C | > 50 | –
53 | 16 | CN(C)c1ccc(N2C(=O)CN(Cc3ccccc3)C2=S)cc1Cl | – | –
54 | 13 | COc1cc(N2C(=O)CN(Cc3ccccc3)C2=S)ccc1N(C)C | – | –
55 | 9 | O=C1CN(Cc2ccc(F)cc2Cl)C(=S)N1c1ccc(N2CCCC2)c(Cl)c1 | > 50 | –
56 | 37 | COc1ccc(N2C(=O)CN(Cc3ccc(F)cc3C(F)(F)F)C2=S)cc1OC | > 50 | –
57 | 19 | CN(C)c1ccc(N2C(=O)CN(Cc3ccc(F)cc3[N+](=O)[O-])C2=S)cc1Cl | > 50 | –
58 | 10 | O=C1CN(Cc2ccc(F)cc2F)C(=S)N1c1ccc(N2CCCC2)c(Cl)c1 | > 50 | –
59 | 1.15 | N=C(N)c1ccc(OCCCCCOc2ccc(C(=N)N)cc2)cc1 | – | –
60 | 13 | CN(C)c1ccc(N2C(=O)CN(Cc3ccc(F)c(F)c3)C2=S)cc1Cl | > 50 | –
61 | 4 | CN(C)c1ccc(N2C(=O)CN(Cc3ccc(F)cc3F)C2=S)cc1Cl | > 50 | –
62 | 11 | COc1cc(F)ccc1CN1CC(=O)N(c2ccc(N(C)C)c(OC)c2)C1=S | 39.6 | –
63 | 28 | CN(C)c1ccc(N2C(=O)CN(Cc3ccc(F)cc3F)C2=S)cc1F | > 50 | –
64 | 33 | COc1ccc(N2C(=O)CN(Cc3ccc(F)cc3F)C2=S)cc1OC | > 50 | –
65 | 3 to 3.2 | CN(C)c1ccc(N2C(=O)CN(Cc3ccc(F)cc3)C2=S)cc1Cl | 39 | PPB [3]: 88.8%; AUC [5]: 1376 µmol·min/L; solubility [6]: 2.1 µM (≈ 0.794 µg/mL); t1/2 [10]: 15 min; BPR [7]: 0.74; Cmax [8]: 2100 nM; Activity [9]: 100%
66 | 7 | COc1cc(N2C(=O)CN(Cc3ccc(F)cc3)C2=S)ccc1N(C)C | > 50 | –
67 | 11 | COc1cc(F)ccc1CN1CC(=O)N(c2ccc(N(C)C)c(Cl)c2)C1=S | 12.6 | –
68 | 28 | COc1cc(N2C(=O)CN(Cc3ccc(F)cc3C(F)(F)F)C2=S)ccc1N(C)C | > 50 | –
69 | 2 | CN(C)c1ccc(N2C(=O)CN(Cc3ccc(F)cc3Cl)C2=S)cc1Cl | > 50 | –

Reference: ChEMBL document CHEMBL4190338, “1-Benzyl-3-aryl-2-thiohydantoin Derivatives as New Anti-Trypanosoma brucei Agents: SAR and in Vivo Efficacy” (ACS Med Chem Lett, 2017)
